Assay results taken from ChEMBL document CHEMBL2062435, “Synthesis and in vitro antibacterial activity of gemifloxacin derivatives containing a substituted benzyloxime moiety” (2012).

How the values were obtained:
Type in all cases: functional
Pseudomonas aeruginosa [1] = experiment: Antimicrobial activity against extended spectrum beta-lactamases-producing Pseudomonas aeruginosa 10-18 after 18-24 hrs by two-fold serial dilution method
Summary of the method: (§1)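 Agar-medium twofold serial dilution against Gram-positive and Gram-negative strains; MIC taken as the lowest compound concentration giving complete inhibition of bacterial growth after incubation at 35 °C for 18-24 h.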

[2] = tested on: Staphylococcus epidermidis; experiment: Antimicrobial activity against extended spectrum beta-lactamases-producing methicillin-sensitive Staphylococcus epidermidis 10-11 after 18-24 hrs by two-fold serial dilution method; summary of the method: as §1
Escherichia coli [3] = experiment: Antimicrobial activity against extended spectrum beta-lactamases-producing Escherichia coli 10-4 after 18-24 hrs by two-fold serial dilution method; summary of the method: as §1
Enterococcus faecalis [4] = experiment: Antimicrobial activity against Enterococcus faecalis 10-5 after 18-24 hrs by two-fold serial dilution method; summary of the method: as §1
Pseudomonas aeruginosa [5] = experiment: Antimicrobial activity against extended spectrum beta-lactamases-producing Pseudomonas aeruginosa 10-20 after 18-24 hrs by two-fold serial dilution method; summary of the method: as §1
Klebsiella pneumoniae [6] = experiment: Antimicrobial activity against Klebsiella pneumoniae 10-4 after 18-24 hrs by two-fold serial dilution method; summary of the method: as §1
Escherichia coli [7] = experiment: Antimicrobial activity against extended spectrum beta-lactamases-producing Escherichia coli 10-2 after 18-24 hrs by two-fold serial dilution method; summary of the method: as §1
Enterococcus faecium [8] = experiment: Antimicrobial activity against Enterococcus faecium 10-5 after 18-24 hrs by two-fold serial dilution method; summary of the method: as §1
[9] = tested on: Staphylococcus epidermidis; experiment: Antimicrobial activity against extended spectrum beta-lactamases-producing methicillin-sensitive Staphylococcus epidermidis 10-15 after 18-24 hrs by two-fold serial dilution method; summary of the method: as §1
Staphylococcus aureus [10] = experiment: Antimicrobial activity against extended spectrum beta-lactamases-producing methicillin-resistant Staphylococcus aureus 10-11 after 18-24 hrs by two-fold serial dilution method
Summary of the method: (§2)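 Agar twofold serial dilution MIC against clinical isolates. MIC was taken as the lowest concentration giving complete inhibition of bacterial growth after incubation at 35 °C for 18-24 h.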

Streptococcus pneumoniae [11] = experiment: Antimicrobial activity against extended spectrum beta-lactamases-producing Streptococcus pneumoniae 10-4 after 18-24 hrs by two-fold serial dilution method; summary of the method: as §1
Pseudomonas aeruginosa [12] = experiment: Antimicrobial activity against extended spectrum beta-lactamases-producing Pseudomonas aeruginosa 10-9 after 18-24 hrs by two-fold serial dilution method; summary of the method: as §1
Pseudomonas aeruginosa [13] = experiment: Antimicrobial activity against Pseudomonas aeruginosa 10-12 after 18-24 hrs by two-fold serial dilution method; summary of the method: as §1
[14] = tested on: Staphylococcus epidermidis; experiment: Antimicrobial activity against extended spectrum beta-lactamases-producing methicillin-resistant Staphylococcus epidermidis 10-10 after 18-24 hrs by two-fold serial dilution method; summary of the method: as §2
Enterococcus faecalis [15] = experiment: Antimicrobial activity against Enterococcus faecalis 10-6 after 18-24 hrs by two-fold serial dilution method; summary of the method: as §1
Staphylococcus aureus [16] = experiment: Antimicrobial activity against Staphylococcus aureus ATCC […] after 18-24 hrs by two-fold serial dilution method; summary of the method: as §1
Enterococcus faecalis [17] = experiment: Antimicrobial activity against Enterococcus faecalis 10-7 after 18-24 hrs by two-fold serial dilution method; summary of the method: as §1
Escherichia coli [18] = experiment: Antimicrobial activity against Escherichia coli 10-3 after 18-24 hrs by two-fold serial dilution method; summary of the method: as §1
[19] = tested on: Staphylococcus epidermidis; experiment: Antimicrobial activity against extended spectrum beta-lactamases-producing methicillin-sensitive Staphylococcus epidermidis 10-13 after 18-24 hrs by two-fold serial dilution method; summary of the method: as §1
Pseudomonas aeruginosa [20] = experiment: Antimicrobial activity against extended spectrum beta-lactamases-producing Pseudomonas aeruginosa 10-15 after 18-24 hrs by two-fold serial dilution method; summary of the method: as §1
Staphylococcus aureus [21] = experiment: Antimicrobial activity against extended spectrum beta-lactamases-producing methicillin-sensitive Staphylococcus aureus 10-14 after 18-24 hrs by two-fold serial dilution method; summary of the method: as §1
Klebsiella pneumoniae [22] = experiment: Antimicrobial activity against Klebsiella pneumoniae 10-2 after 18-24 hrs by two-fold serial dilution method; summary of the method: as §1
Enterococcus faecium [23] = experiment: Antimicrobial activity against Enterococcus faecium 10-9 after 18-24 hrs by two-fold serial dilution method; summary of the method: as §1
Klebsiella pneumoniae [24] = experiment: Antimicrobial activity against Klebsiella pneumoniae 10-3 after 18-24 hrs by two-fold serial dilution method; summary of the method: as §1
Escherichia coli [25] = experiment: Antimicrobial activity against Escherichia coli 10-1 after 18-24 hrs by two-fold serial dilution method; summary of the method: as §1
Escherichia coli [26] = experiment: Antimicrobial activity against extended spectrum beta-lactamases-producing Escherichia coli 10-3 after 18-24 hrs by two-fold serial dilution method; summary of the method: as §1
Klebsiella pneumoniae [27] = experiment: Antimicrobial activity against extended spectrum beta-lactamases-producing Klebsiella pneumoniae 10-1 after 18-24 hrs by two-fold serial dilution method; summary of the method: as §1
Escherichia coli [28] = experiment: Antimicrobial activity against Escherichia coli 10-2 after 18-24 hrs by two-fold serial dilution method; summary of the method: as §1
Klebsiella pneumoniae [29] = experiment: Antimicrobial activity against extended spectrum beta-lactamases-producing Klebsiella pneumoniae 10-2 after 18-24 hrs by two-fold serial dilution method; summary of the method: as §1
Pseudomonas aeruginosa [30] = experiment: Antimicrobial activity against extended spectrum beta-lactamases-producing Pseudomonas aeruginosa 10-5 after 18-24 hrs by two-fold serial dilution method; summary of the method: as §1
Staphylococcus aureus [31] = experiment: Antimicrobial activity against extended spectrum beta-lactamases-producing methicillin-sensitive Staphylococcus aureus 10-13 after 18-24 hrs by two-fold serial dilution method; summary of the method: as §1
Staphylococcus aureus [32] = experiment: Antimicrobial activity against extended spectrum beta-lactamases-producing methicillin-resistant Staphylococcus aureus 10-15 after 18-24 hrs by two-fold serial dilution method; summary of the method: as §2
Escherichia coli [33] = experiment: Antimicrobial activity against Escherichia coli ATCC 25922 after 18-24 hrs by two-fold serial dilution method; summary of the method: as §1
Klebsiella pneumoniae [34] = experiment: Antimicrobial activity against extended spectrum beta-lactamases-producing Klebsiella pneumoniae 10-3 after 18-24 hrs by two-fold serial dilution method; summary of the method: as §1
[35] = tested on: Staphylococcus epidermidis; experiment: Antimicrobial activity against extended spectrum beta-lactamases-producing methicillin-resistant Staphylococcus epidermidis 10-13 after 18-24 hrs by two-fold serial dilution method; summary of the method: as §2
Streptococcus pneumoniae [36] = experiment: Antimicrobial activity against extended spectrum beta-lactamases-producing Streptococcus pneumoniae 10-1 after 18-24 hrs by two-fold serial dilution method; summary of the method: as §1

Row | Compound | MIC (Pseudomonas aeruginosa [1]) | MIC [2] | MIC (Escherichia coli [3]) | MIC (Enterococcus faecalis [4]) | MIC (Pseudomonas aeruginosa [5]) | MIC (Klebsiella pneumoniae [6]) | MIC (Escherichia coli [7]) | MIC (Enterococcus faecium [8]) | MIC [9] | MIC (Staphylococcus aureus [10]) | MIC (Streptococcus pneumoniae [11]) | MIC (Pseudomonas aeruginosa [12]) | MIC (Pseudomonas aeruginosa [13]) | MIC [14] | MIC (Enterococcus faecalis [15]) | MIC (Staphylococcus aureus [16]) | MIC (Enterococcus faecalis [17]) | MIC (Escherichia coli [18]) | MIC [19] | MIC (Pseudomonas aeruginosa [20]) | also measured
1 | COc1cccc(OC)c1CO/N=C1\CN(c2nc3c(cc2F)c(=O)c(C(=O)O)cn3C2CC2)CC1CN.CS(=O)(=O)O (racemic) | 8 µg/mL | 0.125 µg/mL | 4 µg/mL | 0.5 µg/mL | 2 µg/mL | > 128 µg/mL | > 128 µg/mL | 8 µg/mL | 0.5 µg/mL | 1 µg/mL | 0.25 µg/mL | 4 µg/mL | 4 µg/mL | 0.25 µg/mL | 2 µg/mL | 0.03 µg/mL | 1 µg/mL | 8 µg/mL | 2 µg/mL | 4 µg/mL | MIC (Staphylococcus aureus [21]): 0.125 µg/mL; MIC (Klebsiella pneumoniae [22]): > 128 µg/mL; MIC (Enterococcus faecium [23]): 8 µg/mL; MIC (Klebsiella pneumoniae [24]): 8 µg/mL; MIC (Escherichia coli [25]): > 128 µg/mL; MIC (Escherichia coli [26]): 16 µg/mL; MIC (Klebsiella pneumoniae [27]): 64 µg/mL; MIC (Escherichia coli [28]): 8 µg/mL; MIC (Klebsiella pneumoniae [29]): 64 µg/mL; MIC (Pseudomonas aeruginosa [30]): 4 µg/mL; MIC (Staphylococcus aureus [31]): 0.125 µg/mL; MIC (Staphylococcus aureus [32]): 0.5 µg/mL; MIC (Escherichia coli [33]): 0.25 µg/mL; MIC (Klebsiella pneumoniae [34]): > 128 µg/mL; MIC [35]: 0.25 µg/mL; MIC (Streptococcus pneumoniae [36]): 0.125 µg/mL
2 | COc1cc(CO/N=C2\CN(c3nc4c(cc3F)c(=O)c(C(=O)O)cn4C3CC3)CC2CN)c([N+](=O)[O-])cc1OC.CS(=O)(=O)O (racemic) | 16 µg/mL | 2 µg/mL | 4 µg/mL | 0.125 µg/mL | 32 µg/mL | > 128 µg/mL | > 128 µg/mL | 8 µg/mL | 8 µg/mL | 2 µg/mL | 0.125 µg/mL | 16 µg/mL | 16 µg/mL | 1 µg/mL | 16 µg/mL | 0.015 µg/mL | 2 µg/mL | 32 µg/mL | 0.25 µg/mL | 32 µg/mL | MIC (Staphylococcus aureus [21]): 0.125 µg/mL; MIC (Klebsiella pneumoniae [22]): > 128 µg/mL; MIC (Enterococcus faecium [23]): 16 µg/mL; MIC (Klebsiella pneumoniae [24]): 4 µg/mL; MIC (Escherichia coli [25]): > 128 µg/mL; MIC (Escherichia coli [26]): > 128 µg/mL; MIC (Klebsiella pneumoniae [27]): > 128 µg/mL; MIC (Escherichia coli [28]): 8 µg/mL; MIC (Klebsiella pneumoniae [29]): > 128 µg/mL; MIC (Pseudomonas aeruginosa [30]): 16 µg/mL; MIC (Staphylococcus aureus [31]): 0.125 µg/mL; MIC (Staphylococcus aureus [32]): 1 µg/mL; MIC (Escherichia coli [33]): 0.25 µg/mL; MIC (Klebsiella pneumoniae [34]): > 128 µg/mL; MIC [35]: 1 µg/mL; MIC (Streptococcus pneumoniae [36]): 1 µg/mL
3 | COc1cc(CO/N=C2\CN(c3nc4c(cc3F)c(=O)c(C(=O)O)cn4C3CC3)CC2CN)ccc1OCc1ccccc1.CS(=O)(=O)O (racemic) | 16 µg/mL | 8 µg/mL | 32 µg/mL | 4 µg/mL | 0.06 µg/mL | > 128 µg/mL | > 128 µg/mL | 16 µg/mL | 8 µg/mL | 4 µg/mL | 16 µg/mL | 16 µg/mL | < 0.008 µg/mL | 4 µg/mL | 8 µg/mL | < 0.008 µg/mL | 4 µg/mL | > 128 µg/mL | 2 µg/mL | 32 µg/mL | MIC (Staphylococcus aureus [21]): < 0.008 µg/mL; MIC (Klebsiella pneumoniae [22]): > 128 µg/mL; MIC (Enterococcus faecium [23]): 16 µg/mL; MIC (Klebsiella pneumoniae [24]): 32 µg/mL; MIC (Escherichia coli [25]): > 128 µg/mL; MIC (Escherichia coli [26]): > 128 µg/mL; MIC (Klebsiella pneumoniae [27]): > 128 µg/mL; MIC (Escherichia coli [28]): 16 µg/mL; MIC (Klebsiella pneumoniae [29]): > 128 µg/mL; MIC (Pseudomonas aeruginosa [30]): 16 µg/mL; MIC (Staphylococcus aureus [31]): 4 µg/mL; MIC (Staphylococcus aureus [32]): 0.5 µg/mL; MIC (Escherichia coli [33]): 2 µg/mL; MIC (Klebsiella pneumoniae [34]): > 128 µg/mL; MIC [35]: 1 µg/mL; MIC (Streptococcus pneumoniae [36]): 4 µg/mL
